In ChEMBL document CHEMBL4689842, “EUbOPEN Chemogenomics Library wave 1” (2021):

Test system: U2OS
Assay: Multiplex assay against U2OS
Format: toxicity, cell-based
Conditions: human
Method in brief: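 Live cells carried four stains from seeding: Hoechst33342, BioTracker Green Microtubule Cytoskeleton Dye, MitoTracker Red and Annexin V Alexa Fluor 680. They were imaged on a CQ1 microscope at 37°C and 5% CO2 after compound addition. Using CellPathfinder machine-learning gating, cells were split into Hoechst high-intensity objects or normal cells, normal cells into healthy, pyknosed or fragmented nuclei, and pyknosed cells into mitotic or apoptotic; tubulin, mitochondrial-mass and membrane-permeability phenotypes are per cents of healthy-nucleus cells.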

[1] = 12 h, 1 µM, compound concentration 1 uM, replicate 1
[2] = 12 h, 1 µM, compound concentration 1 uM, replicate 2
[3] = 12 h, 10 µM, compound concentration 10 uM, replicate 1
[4] = 12 h, 10 µM, compound concentration 10 uM, replicate 2
[5] = 24 h, 1 µM, compound concentration 1 uM, replicate 1
[6] = 24 h, 1 µM, compound concentration 1 uM, replicate 2
[7] = 24 h, 10 µM, compound concentration 10 uM, replicate 1
[8] = 24 h, 10 µM, compound concentration 10 uM, replicate 2
[9] = 48 h, 1 µM, compound concentration 1 uM, replicate 1
[10] = 48 h, 1 µM, compound concentration 1 uM, replicate 2
[11] = 48 h, 10 µM, compound concentration 10 uM, replicate 1
[12] = 48 h, 10 µM, compound concentration 10 uM, replicate 2

With N#Cc1cccc(C(=O)Nc2cc(-c3ccccc3)nn2-c2ccccc2)c1 the “Population Apoptotic (%)” value [1] was 33%, the “Population Fragmented Nuclei (%)” value [1] was 14% and the “Population Healthy Nuclei (%)” value [1] was 73%. The “Population Hoechst High Intensity Objects (%)” value [1] was 9%, the “Population Membrane Permeable-Phenotype (%)” value [1] was 2% and the “Population Mitotic Cells (%)” value [1] was 66%. For the same molecule, the “Population Normal (%)” value [1] was 90%, the “Population Pyknosed Nuclei (%)” value [1] was 12% and the “Population Tubulin-Different-Phenotype (%)” value [1] was 13%. For the same molecule, the “Total Cell Count” value [1] was 109, the “Population Apoptotic (%)” value [2] was 16% and the “Population Fragmented Nuclei (%)” value [2] was 5%. The “Population Healthy Nuclei (%)” value [2] was 84%, the “Population Hoechst High Intensity Objects (%)” value [2] was 3% and the “Population Membrane Permeable-Phenotype (%)” value [2] was 6%. For the same molecule, the “Population Mitochondria Different-Phenotype (%)” value [2] was 8%, the “Population Mitotic Cells (%)” value [2] was 83% and the “Population Normal (%)” value [2] was 96%. The “Population Pyknosed Nuclei (%)” value [2] was 10%, the “Population Tubulin-Different-Phenotype (%)” value [2] was 16% and the “Total Cell Count” value [2] was 59. For the same molecule, the “Population Apoptotic (%)” value [3] was 50%, the “Population Fragmented Nuclei (%)” value [3] was 14% and the “Population Healthy Nuclei (%)” value [3] was 69%. The “Population Hoechst High Intensity Objects (%)” value [3] was 6%, the “Population Membrane Permeable-Phenotype (%)” value [3] was 22% and the “Population Mitochondria Different-Phenotype (%)” value [3] was 86%. The “Population Mitotic Cells (%)” value [3] was 50%, the “Population Normal (%)” value [3] was 93% and the “Population Pyknosed Nuclei (%)” value [3] was 15%. The “Population Tubulin-Different-Phenotype (%)” value [3] was 100%, the “Total Cell Count” value [3] was 121 and the “Population Apoptotic (%)” value [4] was 45%. The “Population Fragmented Nuclei (%)” value [4] was 9%, the “Population Healthy Nuclei (%)” value [4] was 60% and the “Population Hoechst High Intensity Objects (%)” value [4] was 9%. For the same molecule, the “Population Membrane Permeable-Phenotype (%)” value [4] was 15%, the “Population Mitochondria Different-Phenotype (%)” value [4] was 84% and the “Population Mitotic Cells (%)” value [4] was 55%. The “Population Normal (%)” value [4] was 90%, the “Population Pyknosed Nuclei (%)” value [4] was 30% and the “Population Tubulin-Different-Phenotype (%)” value [4] was 97%. The “Total Cell Count” value [4] was 72, the “Population Apoptotic (%)” value [5] was 23% and the “Population Fragmented Nuclei (%)” value [5] was 13%. For the same molecule, the “Population Healthy Nuclei (%)” value [5] was 76%, the “Population Hoechst High Intensity Objects (%)” value [5] was 11% and the “Population Mitochondria Different-Phenotype (%)” value [5] was 5%. The “Population Mitotic Cells (%)” value [5] was 76%, the “Population Normal (%)” value [5] was 88% and the “Population Tubulin-Different-Phenotype (%)” value [5] was 3%. For the same molecule, the “Total Cell Count” value [5] was 137, the “Population Apoptotic (%)” value [6] was 14% and the “Population Fragmented Nuclei (%)” value [6] was 3%. For the same molecule, the “Population Healthy Nuclei (%)” value [6] was 86%, the “Population Hoechst High Intensity Objects (%)” value [6] was 4% and the “Population Membrane Permeable-Phenotype (%)” value [6] was 1%. The “Population Mitochondria Different-Phenotype (%)” value [6] was 8%, the “Population Mitotic Cells (%)” value [6] was 85% and the “Population Normal (%)” value [6] was 95%. The “Population Pyknosed Nuclei (%)” value [6] was 10%, the “Population Tubulin-Different-Phenotype (%)” value [6] was 7% and the “Total Cell Count” value [6] was 68. The “Population Apoptotic (%)” value [7] was 35%, the “Population Fragmented Nuclei (%)” value [7] was 19% and the “Population Healthy Nuclei (%)” value [7] was 55%. For the same molecule, the “Population Hoechst High Intensity Objects (%)” value [7] was 8%, the “Population Membrane Permeable-Phenotype (%)” value [7] was 33% and the “Population Mitochondria Different-Phenotype (%)” value [7] was 78%. The “Population Mitotic Cells (%)” value [7] was 64%, the “Population Normal (%)” value [7] was 91% and the “Population Pyknosed Nuclei (%)” value [7] was 25%. The “Population Tubulin-Different-Phenotype (%)” value [7] was 98%, the “Total Cell Count” value [7] was 119 and the “Population Apoptotic (%)” value [8] was 42%. The “Population Fragmented Nuclei (%)” value [8] was 9%, the “Population Healthy Nuclei (%)” value [8] was 67% and the “Population Hoechst High Intensity Objects (%)” value [8] was 6%. For the same molecule, the “Population Membrane Permeable-Phenotype (%)” value [8] was 30%, the “Population Mitochondria Different-Phenotype (%)” value [8] was 71% and the “Population Mitotic Cells (%)” value [8] was 57%. For the same molecule, the “Population Normal (%)” value [8] was 93%, the “Population Pyknosed Nuclei (%)” value [8] was 22% and the “Population Tubulin-Different-Phenotype (%)” value [8] was 95%. The “Total Cell Count” value [8] was 66, the “Population Apoptotic (%)” value [9] was 38% and the “Population Fragmented Nuclei (%)” value [9] was 10%. For the same molecule, the “Population Healthy Nuclei (%)” value [9] was 82%, the “Population Hoechst High Intensity Objects (%)” value [9] was 5% and the “Population Membrane Permeable-Phenotype (%)” value [9] was 2%. For the same molecule, the “Population Mitochondria Different-Phenotype (%)” value [9] was 2%, the “Population Mitotic Cells (%)” value [9] was 61% and the “Population Normal (%)” value [9] was 94%. For the same molecule, the “Population Pyknosed Nuclei (%)” value [9] was 7%, the “Population Tubulin-Different-Phenotype (%)” value [9] was 4% and the “Total Cell Count” value [9] was 190. The “Population Apoptotic (%)” value [10] was 20%, the “Population Fragmented Nuclei (%)” value [10] was 3% and the “Population Healthy Nuclei (%)” value [10] was 86%. For the same molecule, the “Population Hoechst High Intensity Objects (%)” value [10] was 4%, the “Population Membrane Permeable-Phenotype (%)” value [10] was 4% and the “Population Mitochondria Different-Phenotype (%)” value [10] was 13%. The “Population Mitotic Cells (%)” value [10] was 80%, the “Population Normal (%)” value [10] was 95% and the “Population Pyknosed Nuclei (%)” value [10] was 10%. The “Population Tubulin-Different-Phenotype (%)” value [10] was 9%, the “Total Cell Count” value [10] was 98 and the “Population Apoptotic (%)” value [11] was 59%. The “Population Fragmented Nuclei (%)” value [11] was 17%, the “Population Healthy Nuclei (%)” value [11] was 58% and the “Population Hoechst High Intensity Objects (%)” value [11] was 10%. For the same molecule, the “Population Membrane Permeable-Phenotype (%)” value [11] was 32%, the “Population Mitochondria Different-Phenotype (%)” value [11] was 67% and the “Population Mitotic Cells (%)” value [11] was 40%. For the same molecule, the “Population Normal (%)” value [11] was 89%, the “Population Pyknosed Nuclei (%)” value [11] was 24% and the “Population Tubulin-Different-Phenotype (%)” value [11] was 100%. The “Total Cell Count” value [11] was 123, the “Population Apoptotic (%)” value [12] was 55% and the “Population Fragmented Nuclei (%)” value [12] was 13%. The “Population Healthy Nuclei (%)” value [12] was 60%, the “Population Hoechst High Intensity Objects (%)” value [12] was 11% and the “Population Membrane Permeable-Phenotype (%)” value [12] was 52%. For the same molecule, the “Population Mitochondria Different-Phenotype (%)” value [12] was 42%, the “Population Mitotic Cells (%)” value [12] was 44% and the “Population Normal (%)” value [12] was 88%. For the same molecule, the “Population Pyknosed Nuclei (%)” value [12] was 26%, the “Population Tubulin-Different-Phenotype (%)” value [12] was 97% and the “Total Cell Count” value [12] was 78.
